Activity calls are given as the source filed them. The calls are words filed in the database; no cut-off is given here.
Legend:
Hepatitis C virus [1] = experiment: Antiviral activity against Hepatitis C virus genotype 1b infected in human Huh-luc replicon cells after 3 days by luciferase assay; type: functional, organism-based, Hepacivirus hominis; settings: subtype 1b, 72 h
[2] = Cytotoxicity against human Hep2 cells assessed as reduction in cell viability after 3 days by CellTiter-Glo assay; type: cell-based; settings: HEp-2 cells
Hepatitis C virus [3] = experiment: Antiviral activity against Hepatitis C virus genotype 2a infected in human Huh-luc replicon cells after 3 days by luciferase assay; type: functional, organism-based, Hepacivirus hominis; settings: subtype 2a, 72 h
BJ = experiment: Antiproliferative activity against human BJ cells after 3 days by MTS assay; settings: 72 h
MRC5 = experiment: Antiproliferative activity against human MRC5 cells after 3 days by MTS assay; settings: MRC5, 72 h
A549 = experiment: Antiproliferative activity against human A549 cells after 3 days by MTS assay; type: functional, cell-based; settings: A549, 72 h
CCRF-CEM = experiment: Antiproliferative activity against human CCRF-CEM cells after 3 days by MTS assay; type: functional, cell-based; settings: 72 h
[4] = Antiproliferative activity against human CEM-DNR-bulk cells after 3 days by MTS assay; settings: 72 h
HCT-116 [5] = experiment: Antiproliferative activity against human HCT116 cells after 3 days by MTS assay; type: functional, cell-based; settings: HCT-116, 72 h
HCT-116 [6] = experiment: Antiproliferative activity against p53 gene knocked out human HCT116 cells after 3 days by MTS assay; type: functional, cell-based; settings: HCT-116, 72 h
K562 = experiment: Antiproliferative activity against human K562 cells after 3 days by MTS assay; type: functional, cell-based; settings: K562, 72 h
[7] = Antiproliferative activity against human K562-TAX cells after 3 days by MTS assay; type: functional, cell-based; settings: 72 h
U2OS = experiment: Antiproliferative activity against human U2OS cells after 3 days by MTS assay; type: functional, cell-based; settings: 72 h
HL-60 = experiment: Antiproliferative activity against human HL60 cells after 72 hrs by XTT assay; type: functional, cell-based; settings: HL-60, 72 h
HepG2 = experiment: Antiproliferative activity against human HepG2 cells after 72 hrs by XTT assay; type: functional, cell-based; settings: HepG2, 72 h
HeLa S3 = experiment: Antiproliferative activity against human HeLaS3 cells after 72 hrs by XTT assay; type: functional, cell-based; settings: HeLa S3, 72 h
Adenosine kinase [8] = target: T1, Adenosine kinase (Homo sapiens, UniProt P55263); experiment: Substrate activity at recombinant human ADK assessed as compound phosphorylation at 50 uM after 20 mins in presence of [3H]-adenosine by UPLC; type: ADME
T1 sequence (P55263 whole entry): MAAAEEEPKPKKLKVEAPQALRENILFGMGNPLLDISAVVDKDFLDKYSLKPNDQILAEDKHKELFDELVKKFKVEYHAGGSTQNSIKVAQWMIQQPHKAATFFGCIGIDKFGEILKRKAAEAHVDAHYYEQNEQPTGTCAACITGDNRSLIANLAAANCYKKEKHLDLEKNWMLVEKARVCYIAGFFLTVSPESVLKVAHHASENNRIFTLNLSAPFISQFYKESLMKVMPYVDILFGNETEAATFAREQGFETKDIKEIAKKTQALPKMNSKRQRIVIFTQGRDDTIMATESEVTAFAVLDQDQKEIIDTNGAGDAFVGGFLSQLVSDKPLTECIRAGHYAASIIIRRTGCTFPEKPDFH

Adenosine kinase [9] = target: T1, Adenosine kinase; experiment: Inhibition of recombinant human ADK using [3H]-adenosine as substrate after 20 mins by TLC scanner-based analysis relative to control
Outline: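 ADK inhibition: 50 μM adenosine substrate with 10 μM test compound and 97 ng enzyme, 20 min at 37 °C.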

Influenza A virus = experiment: Antiviral activity against Influenza A virus (A/Mexico/4108/2009(H1N1)) infected in MDCK cells assessed as inhibited virus-induced cytopathic effect incubated for 2 days by XTT assay; type: functional, organism-based
Human orthopneumovirus = experiment: Antiviral activity against Human respiratory syncytial virus A2 infected in Hep2 cells assessed as reduction in virus-induced cytopathic effect incubated for 4 days by CellTiter-Glo viability reagent based assay; type: functional, organism-based
Coxsackievirus B3 = experiment: Antiviral activity against Human coxsackie B3 Nancy infected in human HeLa cells assessed as inhibited virus-induced cytopathic effect incubated for 2 days by XTT assay; type: functional, organism-based
Human alphaherpesvirus 1 = experiment: Antiviral activity against human herpesvirus 1 HF infected in African green monkey Vero cells assessed as inhibited virus-induced cytopathic effect incubated for 3 days by XTT assay; type: functional, organism-based
dengue virus type 2 = experiment: Antiviral activity against Dengue virus 2 Thailand/16681/84 infected in African green monkey Vero cells assessed as inhibition of virus replication incubated for 3 days by fluorescence microscopy; type: functional, organism-based

| Structure (SMILES) | EC50 (Hepatitis C virus [1]) | CC50 at 72 h [2] | EC50 (Hepatitis C virus [3]) | IC50 (BJ) | IC50 (MRC5) | IC50 (A549) | IC50 (CCRF-CEM) | IC50 [4] | IC50 (HCT-116 [5]) | IC50 (HCT-116 [6]) | IC50 (K562) | IC50 [7] | IC50 (U2OS) | IC50 (HL-60) | IC50 (HepG2) | IC50 (HeLa S3) | Activity (Adenosine kinase [8]) | IC50 (Adenosine kinase [9]) | Activity (Influenza A virus) | Activity (Human orthopneumovirus) | further results |
| --- | --- | --- | --- | --- | --- | --- | --- | --- | --- | --- | --- | --- | --- | --- | --- | --- | --- | --- | --- | --- | --- |
| Cn1ccc2c3c(-c4ccoc4)ncnc3n([C@@H]3O[C@H](CO)[C@@H](O)[C@H]3O)c21 | 16.5 µM | > 44.4 µM | > 44.4 µM | > 50 µM | > 50 µM | > 50 µM | > 50 µM | > 50 µM | > 50 µM | > 50 µM | > 50 µM | > 50 µM | > 50 µM | > 50 µM | > 50 µM | > 50 µM | 0% | > 10 µM | inactive | inactive | Activity (Coxsackievirus B3): inactive; Activity (Human alphaherpesvirus 1): inactive; Activity (dengue virus type 2): inactive |
| Cn1ccc2c1c1c(Cl)ncnc1n2[C@@H]1O[C@H](CO)[C@@H](O)[C@H]1O | 0.37 µM | > 44.4 µM | 0.06 µM | 1.2 µM | 50 µM | 2.99 µM | 0.06 µM | 50 µM | 0.17 µM | 0.15 µM | 0.18 µM | 50 µM | 0.62 µM | 0.06 µM | 0.16 µM | 0.57 µM | 77% | > 10 µM | inactive | inactive | Activity (Coxsackievirus B3): inactive; Activity (Human alphaherpesvirus 1): inactive; Activity (dengue virus type 2): inactive |
| COc1ncnc2c1c1ccn(C)c1n2[C@@H]1O[C@H](CO)[C@@H](O)[C@H]1O | > 44.4 µM | > 44.4 µM | > 44.4 µM | > 50 µM | > 50 µM | > 50 µM | > 50 µM | > 50 µM | > 50 µM | > 50 µM | > 50 µM | > 50 µM | > 50 µM | > 50 µM | > 50 µM | > 50 µM | 0% | > 10 µM | inactive | inactive | Activity (Coxsackievirus B3): inactive; Activity (Human alphaherpesvirus 1): inactive; Activity (dengue virus type 2): inactive |
| Cn1ccc2c3c(-c4ccco4)ncnc3n([C@@H]3O[C@H](CO)[C@@H](O)[C@H]3O)c21 | 0.34 µM | 2.63 to 16.4 µM | 0.77 µM | 5.36 µM | 5.89 µM | 5.73 µM | 1.36 µM | 2.17 µM | 3.82 µM | 4.01 µM | 4.03 µM | 2.4 µM | 3.49 µM | 3 µM | > 50 µM | 2.97 µM | 0% | 3.58 µM | inactive | inactive | Activity (Coxsackievirus B3): inactive; Activity (Human alphaherpesvirus 1): inactive; Activity (dengue virus type 2): inactive |

Reference: ChEMBL document CHEMBL4330056, “Synthesis and Cytotoxic and Antiviral Profiling of Pyrrolo- and Furo-Fused 7-Deazapurine Ribonucleosides” (J Med Chem, 2018)
